# Compound activity as filed in PubChem BioAssay.
# STEP block = STEP phosphatase inhibitors, primary screen, biochemical, fluorescence intensity, uHTS | Tyrosine-protein phosphatase non-receptor type 5 (Homo sapiens), P54829 | recombinant STEP, OMFP fluorogenic substrate | inhibition, % at 20 µM | hit rate 0.25% among 360,000 | AID 588621, 2011;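 active = inhibition at 20 µM, scaled per plate between control wells, above about 37%, limit read from the data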;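 also: 0% = DMSO with enzyme and substrate and 100% = substrate only without enzyme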
#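 Test system: STEP tyrosine phosphatase / Reagent: OMFP at 25 µM / Doses: 20 µM, 1% DMSO / Read-out: percent inhibition scaled to no-enzyme and uninhibited-enzyme controls, plate-pattern corrected / Detection: FITC-channel fluorescence of OMFP product / Medium: Bis-Tris buffer pH 6.0, 2.5 mM DTT, 0.005% Tween 20 / Schedule: 20 min at room temperature, dark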
# LMPTP block = LMPTP phosphatase inhibitors, primary screen, biochemical, fluorescence intensity, uHTS. Low molecular weight phosphotyrosine protein phosphatase (Homo sapiens), P24666. inhibition, % at 20 µM. recombinant LMPTP-A, OMFP fluorogenic substrate. hit rate 0.22% among 360,000;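 active = compounds that cut the enzyme signal by at least half of the control window in the single-dose screen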;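 also: plate controls were DMSO wells with enzyme plus substrate for no effect and substrate without enzyme for full effect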
# Target sequence (P24666 whole entry, looked up): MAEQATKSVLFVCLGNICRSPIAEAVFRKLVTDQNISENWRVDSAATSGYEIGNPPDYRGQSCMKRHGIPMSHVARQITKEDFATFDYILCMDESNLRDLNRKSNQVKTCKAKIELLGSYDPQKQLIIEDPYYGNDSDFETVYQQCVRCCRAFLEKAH
#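 test system = LMPTP-A | amount = 0.625 nM LMPTP-A final | reagent = fluorogenic phosphatase substrate OMFP at 400 µM final | incubation = 50 min at room temperature | benchmarks = no-enzyme low control, uninhibited high control | medium = Bis-Tris pH 6.0, DTT, detergent | signal = fluorescence intensity of OMFP turnover product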
# PP1 inh = PP1-alpha phosphatase inhibitors, primary screen, counter-screen for PP5 inhibitor project, biochemical, fluorescence, OMFP substrate, single point. hit rate 0.9% among 320,000. inhibition, % at 6.7 µM. purified PP1alpha. Serine/threonine-protein phosphatase PP1-alpha catalytic subunit (Homo sapiens), P62136;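 active = inhibition above the mean inhibition of all tested compounds plus 3 SD, computed separately for each screening campaign, cut at about 15% in these data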
# Scp-1 inhibitor = Scp-1 phosphatase inhibitors, primary screen, biochemical, colorimetric, uHTS; Carboxy-terminal domain RNA polymerase II polypeptide A small phosphatase 1 (Homo …; Recombinant Scp1, phosphopeptide, malachite green phosphate absorbance; inhibition, % at 20 µM; hit rate 0.88% among 340,000; AID 493091, 2011;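 active = inhibition above about 50% at 20 µM, limit read from the data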;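 also: plate controls were DMSO wells with enzyme for no effect and wells lacking enzyme for full effect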
#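 Times: enzyme reaction 45 min at room temperature, colour 5 min, stabilisation 30 min. Material: SCP-1 catalytic fragment, aa 76-261. Medium: Acidic Tris acetate buffer with magnesium and detergent. Signal: colorimetric free-phosphate detection, absorbance 630 nm. Read-out basis: % inhibition of SCP-1 phosphate liberation. Reagent: Phosphorylated 17-residue peptide substrate.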
# PP5 inh = PP5 phosphatase inhibitors, primary screen, biochemical, fluorescence; purified PP5c, OMFP substrate fluorescence; inhibition, % at 6.7 µM; Serine/threonine-protein phosphatase 5 (Homo sapiens), P53041; hit rate 0.18% among 320,000;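 active = inhibition above the campaign's mean inhibition across all tested compounds plus 3 SD, cut at about 9.5% in these data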;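 also: 0% = DMSO only and 100% = 100 µM cantharidin control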
# Target sequence (P53041 whole entry, looked up): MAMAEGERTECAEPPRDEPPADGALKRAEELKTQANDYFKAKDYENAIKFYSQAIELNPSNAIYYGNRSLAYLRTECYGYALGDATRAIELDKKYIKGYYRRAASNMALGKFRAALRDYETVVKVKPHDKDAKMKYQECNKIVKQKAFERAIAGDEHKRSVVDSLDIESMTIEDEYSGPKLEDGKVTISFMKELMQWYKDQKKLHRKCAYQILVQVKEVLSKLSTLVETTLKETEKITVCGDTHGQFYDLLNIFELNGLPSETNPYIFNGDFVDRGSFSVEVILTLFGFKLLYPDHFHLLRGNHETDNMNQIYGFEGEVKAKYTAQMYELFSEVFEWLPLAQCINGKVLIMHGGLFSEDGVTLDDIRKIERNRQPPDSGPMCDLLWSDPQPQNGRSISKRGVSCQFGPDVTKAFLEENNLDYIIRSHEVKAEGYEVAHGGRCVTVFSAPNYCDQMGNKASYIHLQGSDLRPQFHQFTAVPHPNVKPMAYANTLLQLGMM
# PP1 confirm = PP1 phosphatase inhibitors, confirmation, biochemical, fluorescence, OMFP substrate, triplicate | AID 2358, 2010 | purified PP1alpha | shares compounds with PP1 inh | inhibition, % at 6.7 µM | hit rate 52% among 1,900;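 active = mean PP1 inhibition above a set limit taken from the earlier primary screen, cut at about 15% in these data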
# PP5 counter = PP5 phosphatase inhibition by PP1 hits, confirmation, counter-screen for PP1 inhibitor project, biochemical, fluorescence, triplicate | shares compounds with PP1 inh | purified PP5c, OMFP fluorescence | inhibition, % at 6.7 µM | hit rate 4% among 1,900 | AID 2360, 2010;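 active = mean PP5 inhibition over triplicate wells above about 9.5% taken from the earlier PP1 screen, limit read from the data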
# The depositor's hits bear a star; nt = not tested or not shown. Hits are enriched below; roughly 1.9% of the tested compounds scored in any of these assays.
SMILES,STEP block,LMPTP block,PP1 inh,Scp-1 inhibitor,PP5 inh,PP1 confirm,PP5 counter
CCCN1CCN(C(=S)Nc2ccc(S(N)(=O)=O)cc2)CC1,4,-1,-1,-1,0,nt,nt
CCN1CCN(Cc2ccc(NC(=O)c3cc(NC(=O)C4=NN(c5ccccc5)C(=O)C4)cc(OC)c3)cc2C(F)(F)F)CC1,1,2,18*,4,5,-6,-2
CCCCCCCCCCOC(=O)Cn1c(COc2cccc(C)c2)[n+](C)c2ccccc21,6,1,42*,8,5,16*,4
Cc1cc(C)n(Cc2ccc(C(=O)N/N=C/c3ccc(-c4ccc([N+](=O)[O-])cc4)o3)o2)n1,99*,97*,33*,102*,3,28*,-1
Cc1ccc(SC(C)c2nc(-c3cccnc3)no2)cc1 (stereo not drawn),4,0,-2,15,3,nt,nt
O=C1NC[C@@H](Cc2cccc3ccccc23)N(CCCCC2CCCCC2)C1=O,1,4,21*,-2,5,3,2
Nc1[nH]n2c(=O)c3c(nc2c1N=Nc1ccccc1)CCCC3,0,4,20*,7,4,21*,5
O=C(CSc1nnc(-c2ccncc2)o1)Oc1ccccc1,-4,-2,2,-1,1,nt,nt
CCC(=O)N1CCN(c2ccccc2NC(=O)c2ccc(-c3cccc([N+](=O)[O-])c3)o2)CC1,6,7,19*,-7,2,17*,-2
N=C1C(c2nc3ccccc3s2)=C(O)CN1Cc1ccccc1,-1,6,1,-2,2,nt,nt
COc1ccc(N2CCN(C(=O)CCc3nnc4ccc(N5CCC(C)CC5)nn34)CC2)cc1,1,0,4,-7,2,nt,nt
C/C(N)=C(/C#N)C(=O)CSc1nnc(Nc2cccc(C)c2C)s1,0,2,2,8,6,nt,nt
C/C(=N\Nc1nncc2ccccc12)c1ccc(O)cc1,0,1,3,-1,4,nt,nt
O=C(NCC1CCCO1)c1nc(Cn2ccc([N+](=O)[O-])n2)no1 (stereo not drawn),-2,-3,21*,-4,5,-5,-5
CCOc1ccc(C(=O)CN2CCN(S(=O)(=O)c3ccc(F)cc3)CC2)cc1,2,-3,-2,7,1,nt,nt
CC(C)C(=O)NC(c1ccccc1)c1cc([N+](=O)[O-])c2cccnc2c1O (stereo not drawn),2,8,29*,-11,3,13,11*
CCCOc1ccc(C(=O)NC(=S)NNC(=O)c2c(-c3ccccc3)noc2C)cc1,3,0,18*,-15,3,1,-1
CCCCCCCCCCOC(=O)Cn1c(COc2ccccc2)[n+](C)c2ccccc21,6,-2,36*,15,5,9,3
Cc1c(-c2nc(N)nc(Nc3ccc(F)cc3)n2)oc2ccccc12,-7,2,-1,10,1,nt,nt
Cc1ccccc1OCC(=O)NC1CCCCCCC1,-3,-1,3,-3,2,nt,nt
COc1ccccc1C1C2=C(N=c3s/c(=C/c4cccc(OCC(=O)O)c4)c(=O)n31)c1ccccc1CC2 (stereo not drawn),4,6,20*,8,3,19*,0
COC(=O)c1ccc(NC(=O)C2C3C=CC(C3)C2C(=O)O)cc1 (stereo not drawn),2,3,2,0,-4,nt,nt
O=c1[nH]c(CSc2nnc(Nc3ccccc3)s2)nc2ccccc12,-1,0,28*,-8,-2,18*,-3
COc1ccc(S(=O)(=O)c2c(C)c(NS(=O)(=O)c3ccccc3)cc(C)c2O)cc1,-1,2,21*,-12,4,0,1
O=C(CC1CC2CCC1C2)Nc1nc(-c2ccccn2)cs1 (stereo not drawn),3,1,40*,-8,6,41*,-3
SMILES,STEP block,LMPTP block,PP1 inh,Scp-1 inhibitor,PP5 inh,PP1 confirm,PP5 counter
CCn1c(C)cc(/C=C2\NC(=O)N(CC(=O)Nc3cccc(C)c3)C2=O)c1C,4,1,7,1,-1,nt,nt
O=C(c1cn2ccccc2n1)N1CCCC(Nc2ccc(F)c(F)c2)C1 (stereo not drawn),2,2,2,-8,4,nt,nt
CCOC(=O)[C@H]1[C@H]2COc3cc(OC)ccc3[C@@H]2N2C(=O)CN(Cc3ccccc3)C(=O)[C@@]12C,-6,-1,-2,-9,0,nt,nt
COc1ccc(C(=O)C[n+]2cccc3cc(C)ccc32)cc1,2,0,7,-3,-1,nt,nt
COc1ccc(-n2c3c(cc(C(=O)NNc4ccccc4C)c2=O)C(=O)CC(C)(C)C3)cc1,3,6,18*,-3,1,1,-3
O=C(O)COc1ccccc1/C=N/Nc1ccc(S(=O)(=O)Nc2ccc(Cl)cc2)cc1[N+](=O)[O-],0,4,19*,-12,4,14,-3
Cn1cccc1C(=O)OCC(=O)NCCc1ccc(S(N)(=O)=O)cc1,1,-1,nt,-2,nt,nt,nt
CCCCn1c(SCC(=O)NCc2ccco2)nc2c(sc3ccccc32)c1=O,2,1,22*,0,-2,24*,-2
COCC(=O)Nc1cccc2ccccc12,-1,1,-4,-2,0,nt,nt
CCOc1ccc(S(=O)(=O)N2CCCCC2)cc1NC(=O)C1COc2ccccc2O1 (stereo not drawn),10,2,9,-3,4,nt,nt
C#CCOCCOCCOCCNc1nc(N2CCOCC2)nc(N2CCN(C(=O)[C@H](CCC(=O)O)n3cc([C@@H](N)CCCCN)nn3)CC2)n1,-2,-9,nt,-8,nt,nt,nt
COc1cc(NS(=O)(=O)c2ccc(NC(=O)/C(=C\c3ccccc3OC)NC(=O)c3ccccc3)cc2)nc(OC)n1,2,0,2,-16,2,nt,nt
CCOC(=O)c1c(C)[nH]c(C(=O)OC/C(O)=C(\C#N)c2nc3ccccc3[nH]2)c1C,-5,2,20*,1,0,10,1
C(=N\Nc1nncc2ccccc12)/c1ccccc1,-2,-1,-4,-7,0,nt,nt
Cc1cc(C(=O)CSc2nn(-c3ccccc3)c(=S)s2)c(C)n1Cc1ccco1,4,3,20*,-19,3,15,-2
